# An excerpt weighted towards active compounds, which were near 2.1% of everything screened.
# ARNT-TACC3 inh = ARNT/TACC3 interaction disruption; Q9Y6A5; AlphaScreen His-ARNT PAS-B/GST-TACC3 binding, luminescence; TACC3 fragment carries E629A point mutation; inhibition, % at 9.99 µM; 390,000 tested, 0.66% active; AID 623870;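 active = mean inhibition of replicates at least 50% and at least half of replicates each reaching 50%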;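 also: 0% = complete ARNT plus TACC3 wells and 100% = ARNT alone without TACC3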
# AF4-AF9 inh = MLL-AF4/AF9 protein interaction inhibition | P42568 | AlphaScreen, biotin-AF4 peptide binding to FLAG-AF9 | inhibition, % at 10 µM | 350,000 tested, 0.47% active | AID 651704;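 active = every replicate reaching a set inhibition limit, whatever the replicate mean, cut at about 25% in these data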;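 also: 0% = plate neutral control median and 100% = total signal loss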
# FGF22 binding = shifts melting point of recombinant human FGF22; Q9HCT0; recombinant FGF22 thermal shift, SYPRO orange fluorescence; percent of sucrose octasulfate shift, DMSO zero; activity (Tm shift, normalised), % at 9.99 µM; 340,000 tested, 1.5% active; AID 651658;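 active = mean Tm shift, scaled 0 neutral to 100 positive control, at about 1.3% or above, every replicate too, limit read from the data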
# PDI inh = blocks human protein disulfide isomerase activity | P07237 | PDI insulin aggregation turbidity, A650, 90 min | inhibition, % at 10 µM | 350,000 tested, 0.052% active | AID 588391;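 active = mean inhibition across replicates of 30% or more, whatever share of single replicates reach that level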
# Target sequence (P07237 whole entry, looked up): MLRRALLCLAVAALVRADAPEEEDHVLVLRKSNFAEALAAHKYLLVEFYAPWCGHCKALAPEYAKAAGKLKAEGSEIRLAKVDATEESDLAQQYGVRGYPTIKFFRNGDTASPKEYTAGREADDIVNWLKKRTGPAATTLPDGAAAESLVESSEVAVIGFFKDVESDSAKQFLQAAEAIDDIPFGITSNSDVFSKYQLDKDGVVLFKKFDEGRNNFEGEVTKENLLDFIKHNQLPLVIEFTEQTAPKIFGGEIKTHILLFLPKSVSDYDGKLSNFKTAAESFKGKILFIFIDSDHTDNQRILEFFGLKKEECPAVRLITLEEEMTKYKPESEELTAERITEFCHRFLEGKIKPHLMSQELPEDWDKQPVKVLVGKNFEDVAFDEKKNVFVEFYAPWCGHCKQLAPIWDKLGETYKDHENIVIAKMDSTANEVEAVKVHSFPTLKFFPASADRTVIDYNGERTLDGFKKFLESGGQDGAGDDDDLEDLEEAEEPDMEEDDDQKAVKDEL
# FN deposit inh = fibronectin deposition inhibition | AH1F fibroblasts, Alexa488-fibronectin deposition fluorescence, overnight | inhibition, % at 12.6 µM | 350,000 tested, 0.086% active;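 active = mean inhibition across replicates of 30% or more, regardless of how many single replicates reach that level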;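 also: positive control wells lacked labelled fibronectin entirely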
#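 Assay system: AH1F fibroblasts / Quantity: 10000 cells per well / Medium: DMEM plus 2% serum, read in PBS / Reagent: labelled fibronectin 24 nM / Dosing: single dose, pinned / Times: 1 h cell attachment, overnight exposure to compound and label / Signal: fluorescence, ex 485 nm, em 525 nm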
# ERp5 inh = ERp5 (human) disulfide isomerase inhibition; inhibition, % at 9.99 µM; 350,000 tested, 0.05% active; Q15084; AID 651711; ERp5 insulin aggregation, absorbance 650 nm, 90 min;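 active = mean replicate inhibition above about 25%, with every replicate also reaching it, limit read from the data, passing the limit was not always enough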
# Numbers without * were called inactive; . = not tested or not shown.
SMILES,ARNT-TACC3 inh,AF4-AF9 inh,FGF22 binding,PDI inh,FN deposit inh,ERp5 inh
CCCN1C(=O)/C(=C2/C=Cc3ccccc3N2CC)SC1=S,5,26*,0,1,10,-1
COc1ccc2c(c1OC)CN(C)CCc1cc3c(cc1C(=O)C2)OCO3,-5,2,43*,6,.,-14
CC[n+]1oc(-c2ccccc2)cc1C,-2,0,43*,0,-2,3
Cc1ccc(S(=O)(=O)Nc2ccc3c(c2)C(=O)N([C@H](C)CO)C[C@H](C)[C@@H](CN(C)C(=O)Nc2c(C)noc2C)OCCCC[C@@H](C)O3)cc1,-10,-4,0,.,-7,18
OCc1ccccc1-c1cnc2cccnn12,.,-2,55*,-2,-2,5
CO[C@@H]1CN(C)C(=O)c2ccc(NC(=O)C3CC3)cc2OC[C@H](C)NC[C@@H]1C,-4,-1,0,.,-12,-5
C[C@H](CO)N1C[C@H](C)[C@H](CN(C)C)Oc2ccc(NC(=O)Nc3ccc(F)cc3)cc2C1=O,46*,0,0,.,.,-1
C[C@H](CO)N1C[C@H](C)[C@@H](CN(C)Cc2ccccc2)Oc2ccc(N(C)C)cc2CC1=O,-3,17,-1,.,.,1
CCCC(=O)Nc1ccc2c(c1)C(=O)N(C)C[C@H](OC)[C@H](C)CN(Cc1ccc(F)cc1)[C@@H](C)CO2,.,.,.,.,-4,.
Cc1cccc(CSc2nnc(-c3ccccn3)n2N)c1,45*,.,.,8,-12,.
COc1cc2c(cc1OC)C(NC(=O)C(F)(F)F)CNC2=O (centres undefined),.,-2,43*,0,7,0
Cc1cccc(C)c1NC(=O)CN(C)c1ccc(C(F)(F)F)cn1,1,2,43*,4,-17,3
CCS(=O)(=O)N1CC2(CN(C(=O)c3cccnc3)C2)c2c(n(C)c3cc(OC)ccc23)[C@H]1CO,.,.,.,.,-5,.
COc1ccc(CN2C(=O)c3cccnc3C2=O)cc1S(=O)(=O)NCc1ccccc1,48*,-1,0,0,8,9
C=CCn1c(=O)c(C(C)=O)cn(N(C)c2ncc(C(F)(F)F)cc2Cl)c1=O,-8,-2,43*,-2,1,8
C[C@H](CO)N1C[C@H](C)[C@H](CN(C)Cc2ccc(Oc3ccccc3)cc2)Oc2ccc(N(C)C)cc2CC1=O,6,27*,1,.,.,0
O=C(/C=C/c1ccco1)NC(=S)Nc1ccccc1,8,6,0,6,0,4
COc1ccc(C=C(C#N)C(=O)c2ccccc2)cc1,.,1,0,.,3,-3
O=[N+]([O-])c1ccccc1/C=C\C=N\N1CCN(c2ccccc2)CC1,4,42*,0,5,2,2
CCN1[C@@H]2c3ccc(-c4ccccc4)c(=O)n3C[C@@H]2[C@@H](CO)[C@@H]1C(=O)NCC(F)(F)F,2,0,0,.,.,37*
O=C(C[C@@H]1C[C@H]2c3cc(NS(=O)(=O)c4ccc(F)cc4)ccc3O[C@H]2[C@@H](CO)O1)N1CCCCC1,-14,-1,0,.,.,0
COc1ccc(S(=O)(=O)Nc2cccc3c2O[C@H](CN(C)C(=O)Nc2c(C)noc2C)[C@H](C)CN([C@H](C)CO)C3=O)cc1,-3,0,0,.,.,-3
CCOc1ccc(NC(C)=O)cc1[N+](=O)[O-],-6,0,43*,5,-3,4
O=C(c1cccnc1)N1CC(=O)N2[C@H](C1)[C@H](c1ccc(/C=C/c3ccccc3)cc1)[C@@H]2CO,.,37*,.,.,.,0
CN1[C@H](C(=O)NCCN2CCCCC2)[C@@H](CO)[C@@H]2Cn3c(ccc(-c4ccc(F)cc4)c3=O)[C@@H]21,-7,-2,0,.,.,-2
Cc1c(C(=O)O)cccc1[N+](=O)[O-],.,.,0,.,.,-1
C[C@H]1CN([C@@H](C)CO)C(=O)c2cc(NC(=O)Cn3cnnn3)ccc2O[C@@H]1CN(C)C(=O)Nc1cccc2ccccc12,-6,-4,0,.,.,7
Cn1c(=O)c2c(ncn2CC(=O)NC(C)(C)C)n(C)c1=O,2,0,0,1,.,0
C[C@@H]1CN([C@@H](C)CO)C(=O)c2cc(NC(=O)c3ccncc3)ccc2O[C@@H](C)CCCCO[C@@H]1CN(C)C(=O)Nc1cccc2ccccc12,3,1,0,.,.,4

# Assay outcomes from PubChem BioAssay.
